Measured values from ChEMBL document CHEMBL1134691, “3-Phenyl-5-acyloxymethyl-2H,5H-furan-2-ones: synthesis and biological activity of a novel group of potential antifungal drugs” (2001).
Converted amounts (≈) assume the structure as drawn.

How the values were obtained:
Candida tropicalis [1] = experiment: Inhibition of Candida tropicalis 156 growth for 24 hours in vitro.; format: functional; conditions: Candida tropicalis, 24 h; read-out: MIC
How it was run: (§1)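 NCCLS M27-A broth microdilution in RPMI 1640 with L-glutamine and 0.165 M MOPS, pH 7.0. Isolates kept on Sabouraud dextrose agar. Inoculum 5 × 10^3 cfu/mL final. Compounds were diluted in DMSO (≤2% final) and tested in 2-fold dilutions of 1000–0.24 µmol/L. Incubation at 35 °C, OD540 read at 24 and 48 h. MIC = 80% growth inhibition versus control; assays run twice in duplicate.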

[2] = Inhibition of Trichophyton mentagrophytes 445 growth for 120 hours in vitro.; format: functional, Arthroderma benhamiae; conditions: Trichophyton benhamiae, 120 h; read-out: MIC
How it was run: (§2)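 Dermatophyte grown in MOPS-buffered (0.165 M, pH 7.0) RPMI 1640 containing L-glutamine, in an M27-A microdilution format. Inoculum 5 × 10^3 cfu/mL final. Compounds from DMSO stocks (≤2% final), 2-fold dilutions 1000–0.24 µmol/L. Incubated at 35 °C, growth judged visually at 72 and 120 h. MIC endpoint is 80% inhibition relative to control; measured twice in duplicate.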

Candida parapsilosis [3] = experiment: Inhibition of Candida parapsilosis ATCC 22019 growth for 24 hours in vitro.; format: functional; conditions: Lodderomyces parapsilosis, ATCC 22019, 24 h; read-out: MIC; how it was run: as §1
Pichia kudriavzevii [4] = experiment: Inhibition of Candida krusei E28 growth for 48 hours in vitro.; format: functional; conditions: Pichia kudriavzevii, 48 h; read-out: MIC; how it was run: as §1
[5] = Inhibition of Trichophyton mentagrophytes 445 growth for 72 hours in vitro.; format: functional, Arthroderma benhamiae; conditions: Trichophyton benhamiae, 72 h; read-out: MIC; how it was run: as §2
Pichia kudriavzevii [6] = experiment: Inhibition of Candida krusei ATCC 6258 growth for 24 hours in vitro.; format: functional; conditions: Pichia kudriavzevii, ATCC 6258, 24 h; read-out: MIC; how it was run: as §1
Candida albicans [7] = experiment: Inhibition of Candida albicans ATCC 44859 growth for 24 hours in vitro.; format: functional; conditions: Candida albicans, ATCC 44859, 24 h; read-out: MIC; how it was run: as §1
Trichosporon beigelii [8] = experiment: Inhibition of Trichosporon beigelli 1188 for 48 hours in vitro.; format: functional; conditions: Trichosporon beigelii, 48 h; read-out: MIC
How it was run: (§3)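 Microdilution following NCCLS M27-A. Medium: RPMI 1640 with L-glutamine, 0.165 M MOPS, pH 7.0. Final inoculum 5 × 10^3 cfu/mL. Compounds dissolved in DMSO, final ≤2%, serially halved from 1000 to 0.24 µmol/L. Incubated at 35 °C and read at 24 and 48 h. MIC defined as 80% inhibition of control growth; run twice in duplicate.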

Pichia kudriavzevii [9] = experiment: Inhibition of Candida krusei ATCC 6258 growth for 48 hours in vitro.; format: functional; conditions: Pichia kudriavzevii, ATCC 6258, 48 h; read-out: MIC; how it was run: as §1
Aspergillus fumigatus [10] = experiment: Inhibition of Aspergillus fumigatus 231 growth for 24 hours in vitro.; format: functional; conditions: Aspergillus fumigatus, 24 h; read-out: MIC
How it was run: (§4)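 Filamentous isolates tested by microdilution per NCCLS M27-A in RPMI 1640 plus L-glutamine, buffered with 0.165 M MOPS to pH 7.0. Final inoculum 5 × 10^3 cfu/mL. Compounds in DMSO (final ≤2%), 2-fold series over 1000–0.24 µmol/L. Plates held at 35 °C and read visually after 24 and 48 h. MIC taken as 80% inhibition of control growth; determined twice in duplicate.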

Aspergillus fumigatus [11] = experiment: Inhibition of Aspergillus fumigatus 231 growth for 48 hours in vitro.; format: functional; conditions: Aspergillus fumigatus, 48 h; read-out: MIC; how it was run: as §4
Clavispora lusitaniae [12] = experiment: Inhibition of Candida lusitaniae 2446/I growth for 24 hours in vitro.; format: functional; conditions: Clavispora lusitaniae, 24 h; read-out: MIC; how it was run: as §1
Candida tropicalis [13] = experiment: Inhibition of Candida tropicalis 156 growth for 48 hours in vitro.; format: functional; conditions: Candida tropicalis, 48 h; read-out: MIC; how it was run: as §1
Trichosporon beigelii [14] = experiment: Inhibition of Trichosporon beigelli 1188 for 24 hours in vitro.; format: functional; conditions: Trichosporon beigelii, 24 h; read-out: MIC; how it was run: as §3
Nakaseomyces glabratus [15] = experiment: Inhibition of Candida glabrata 20/I growth for 48 hours in vitro.; format: functional; conditions: Nakaseomyces glabratus, 48 h; read-out: MIC; how it was run: as §1
Lichtheimia corymbifera [16] = experiment: In vitro inhibition of Absidia corymbifera 272 growth for 24 hours.; format: functional; conditions: Lichtheimia corymbifera, 24 h; read-out: MIC; how it was run: as §4
Lichtheimia corymbifera [17] = experiment: In vitro inhibition of Absidia corymbifera 272 growth for 48 hours.; format: functional; conditions: Lichtheimia corymbifera, 48 h; read-out: MIC; how it was run: as §4
Candida albicans [18] = experiment: Inhibition of Candida albicans ATCC 90028 for 48 hours in vitro.; format: functional; conditions: Candida albicans, ATCC 90028, 48 h; read-out: MIC; how it was run: as §1
Candida albicans [19] = experiment: Inhibition of Candida albicans ATCC 90028 for 24 hours in vitro.; format: functional; conditions: Candida albicans, ATCC 90028, 24 h; read-out: MIC; how it was run: as §1
Candida parapsilosis [20] = experiment: Inhibition of Candida parapsilosis ATCC 22019 growth for 48 hours in vitro.; format: functional; conditions: Lodderomyces parapsilosis, ATCC 22019, 48 h; read-out: MIC; how it was run: as §1
Clavispora lusitaniae [21] = experiment: Inhibition of Candida lusitaniae 2446/I growth for 48 hours in vitro.; format: functional; conditions: Clavispora lusitaniae, 48 h; read-out: MIC; how it was run: as §1
Candida albicans [22] = experiment: Inhibition of Candida albicans ATCC 44859 growth for 48 hours in vitro.; format: functional; conditions: Candida albicans, ATCC 44859, 48 h; read-out: MIC; how it was run: as §1
Pichia kudriavzevii [23] = experiment: Inhibition of Candida krusei E28 growth for 24 hours in vitro.; format: functional; conditions: Pichia kudriavzevii, 24 h; read-out: MIC; how it was run: as §1
Nakaseomyces glabratus [24] = experiment: Inhibition of Candida glabrata 20/I growth for 24 hours in vitro.; format: functional; conditions: Nakaseomyces glabratus, 24 h; read-out: MIC; how it was run: as §1

MIC (Candida tropicalis [1])	MIC [2]	MIC (Candida parapsilosis [3])	MIC (Pichia kudriavzevii [4])	MIC [5]	MIC (Pichia kudriavzevii [6])	MIC (Candida albicans [7])	MIC (Trichosporon beigelii [8])	MIC (Pichia kudriavzevii [9])	MIC (Aspergillus fumigatus [10])	MIC (Aspergillus fumigatus [11])	MIC (Clavispora lusitaniae [12])	MIC (Candida tropicalis [13])	MIC (Trichosporon beigelii [14])	MIC (Nakaseomyces glabratus [15])	MIC (Lichtheimia corymbifera [16])	MIC (Lichtheimia corymbifera [17])	MIC (Candida albicans [18])	MIC (Candida albicans [19])	MIC (Candida parapsilosis [20])	Compound	further results
7.81 µM (≈ 2.76 µg/mL)	3.91 µM (≈ 1.38 µg/mL)	3.91 µM (≈ 1.38 µg/mL)	7.81 µM (≈ 2.76 µg/mL)	1.95 µM (≈ 0.689 µg/mL)	3.91 µM (≈ 1.38 µg/mL)	0.49 µM (≈ 0.173 µg/mL)	7.81 µM (≈ 2.76 µg/mL)	7.81 µM (≈ 2.76 µg/mL)	0.98 µM (≈ 0.346 µg/mL)	3.91 µM (≈ 1.38 µg/mL)	3.91 µM (≈ 1.38 µg/mL)	7.81 µM (≈ 2.76 µg/mL)	7.81 µM (≈ 2.76 µg/mL)	1.95 µM (≈ 0.689 µg/mL)	7.81 µM (≈ 2.76 µg/mL)	15.6 µM (≈ 5.52 µg/mL)	7.81 µM (≈ 2.76 µg/mL)	1.95 µM (≈ 0.689 µg/mL)	15.6 µM (≈ 5.52 µg/mL)	CC(C)(C)C(=O)OCC1C=C(c2ccc(Br)cc2)C(=O)O1 (stereo not drawn)	MIC (Clavispora lusitaniae [21]): 7.81 µM (≈ 2.76 µg/mL); MIC (Candida albicans [22]): 1.95 µM (≈ 0.689 µg/mL); MIC (Pichia kudriavzevii [23]): 7.81 µM (≈ 2.76 µg/mL); MIC (Nakaseomyces glabratus [24]): 1.95 µM (≈ 0.689 µg/mL)
7.81 µM (≈ 2.08 µg/mL)	1.95 µM (≈ 0.52 µg/mL)	7.81 µM (≈ 2.08 µg/mL)	7.81 µM (≈ 2.08 µg/mL)	1.95 µM (≈ 0.52 µg/mL)	3.91 µM (≈ 1.04 µg/mL)	0.98 µM (≈ 0.261 µg/mL)	15.6 µM (≈ 4.17 µg/mL)	7.81 µM (≈ 2.08 µg/mL)	1.95 µM (≈ 0.52 µg/mL)	3.91 µM (≈ 1.04 µg/mL)	3.91 µM (≈ 1.04 µg/mL)	15.6 µM (≈ 4.17 µg/mL)	3.91 µM (≈ 1.04 µg/mL)	0.98 µM (≈ 0.261 µg/mL)	3.91 µM (≈ 1.04 µg/mL)	7.81 µM (≈ 2.08 µg/mL)	7.81 µM (≈ 2.08 µg/mL)	3.91 µM (≈ 1.04 µg/mL)	7.81 µM (≈ 2.08 µg/mL)	CC(=O)OCC1C=C(c2cccc(Cl)c2)C(=O)O1 (stereo not drawn)	MIC (Clavispora lusitaniae [21]): 7.81 µM (≈ 2.08 µg/mL); MIC (Candida albicans [22]): 3.91 µM (≈ 1.04 µg/mL); MIC (Pichia kudriavzevii [23]): 7.81 µM (≈ 2.08 µg/mL); MIC (Nakaseomyces glabratus [24]): < 0.98 µM
